Active and inactive are the calls of the source. The rule behind the calls is not given here.
What was measured:
NCI-H187 = test: Cytotoxicity against human NCI-H187 cells by resazurin microplate assay; assay type: functional, cell-based
How it was run: (§1)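 Resazurin microplate assay on human cancer lines: KB (oral epidermoid carcinoma), MCF-7 (breast cancer) and NCI-H187 (small-cell lung cancer). IC50 values were read from the assay, with doxorubicin hydrochloride as the reference standard.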

KB [1] = test: Cytotoxicity against human KB cells by resazurin microplate assay; assay type: functional, cell-based; how it was run: as §1
Plasmodium falciparum = test: Antimalarial activity against multidrug-resistant Plasmodium falciparum K1 by microculture radioisotope technique; assay type: functional, organism-based
MCF7 [2] = test: Cytotoxicity against human MCF7 cells by resazurin microplate assay; assay type: functional, cell-based; how it was run: as §1
[3] = test system: Mycobacterium tuberculosis; test: Antimycobacterial activity against Mycobacterium tuberculosis H37Ra by GFPMA assay; assay type: functional, organism-based
Vero = test: Cytotoxicity against african freen monkey Vero cells by green fluorescent protein microplate assay; details: Chlorocebus sabaeus
KB [4] = test: Cytotoxicity against human KB cells at 50 ug/ml by resazurin microplate assay; assay type: functional, cell-based
How it was run: (§2)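 Single-concentration test at 50 µg/mL (119 µM) by resazurin microplate assay on human KB (oral epidermoid carcinoma) or MCF-7 (breast cancer) cells, with doxorubicin hydrochloride as the reference standard.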

MCF7 [5] = test: Cytotoxicity against human MCF7 cells at 50 ug/ml by resazurin microplate assay; assay type: functional, cell-based; how it was run: as §2

SMILES | IC50 (NCI-H187) | IC50 (KB [1]) | IC50 (Plasmodium falciparum) | Activity (NCI-H187) | Activity (MCF7 [2]) | further results
COc1cccc2c1C(=O)c1c(O)c3c(c(O)c1C2=O)C[C@@](O)(C(=O)CO)C[C@@H]3O[C@H]1C[C@H](N)[C@H](O)[C@H](C)O1 [DOXORUBICIN] | 0.098 µM | 0.37 µM | – | – | – | –
C[C@H]1[C@@H](O)O[C@@H]2O[C@@]3(C)CC[C@H]4[C@H](C)CC[C@@H]1[C@@]24OO3 [ARTENIMOL] | – | – | 0.004 µM | – | – | –
CCC(/C=C/C=C/C=C/C(O)=C1\C(=O)NC(Cc2ccc(O)cc2)C1=O)CO (stereo not given) [TORRUBIELLONE D] | – | 44 µM | – | inactive | inactive | –
CCC(/C=C/C=C/C=C/C(=O)c1c(O)c([C@]2(O)CC[C@@H](O)CC2)cn(O)c1=O)CO (stereo not given in full) [TORRUBIELLONE A] | 69 µM | – | 8.1 µM | – | – | Activity [3]: inactive; IC50 (Vero): 87 µM; Activity (KB [4]): inactive; Activity (MCF7 [5]): inactive
CCC(/C=C/C=C/C=C/C(=O)c1c(O)c([C@]2(O)CC[C@@H](O)CC2)c[nH]c1=O)CO (stereo not given in full) | – | – | – | inactive | inactive | Activity (KB [1]): inactive
